Laboratory results as given in ChEMBL document CHEMBL1148483, “Potent nonclassical nucleoside antiviral drugs based on the N,N-diarylformamidine concept” (J Med Chem, 2004).
Several values for one entry are separate records, joined by “and”; a condition that tells them apart may be missing. Equal entries are not always repeated.

What was measured:
[1] = Partition coefficient (logP); assay type: physicochemical; details: octanol/water
[2] = Half life is the time required for hydrolysis of compound to 3TC in HBV medium at 37 degree celsius; assay type: ADME
How it was run: (§1)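 Compound in DMSO diluted 1:100 into medium, final concentration around 5×10^-4 M, and held at 37 °C. Media: PBS (0.01 M, pH 7.4), HepG2.2.15 culture medium, or MT-4 medium (RPMI 1640 + 10% FCS). Samples taken over time and quenched in ice-cold methanol. Conversion to 3TC followed by HPLC at 317 nm. t1/2 is the time to 50% hydrolysis.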

[3] = Half life is the time required for hydrolysis of compound to 3TC in HepG 2.2.15 lysate medium at 37 degree celsius; assay type: ADME, HepG2 2.2.15; details: human, HepG 2.2.15 cell lysate
How it was run: (§2)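 Cell lysates prepared from PBS-washed HepG2.2.15 or MT-4 cells, about 10×10^6 cells/mL, in Tris-HCl 50 mM, NaCl 150 mM, EDTA 0.1 mM, 0.5% NP40 and protease inhibitors. Lysis 10 min on ice, then centrifuged; supernatant used. Compound added from DMSO to a final concentration around 5×10^-4 M, 37 °C. Timed samples quenched in cold methanol, HPLC at 317 nm. t1/2 is the time to 50% conversion to 3TC.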

[4] = Half life is the time required for hydrolysis of compound to 3TC in PBS medium at 37 degree celsius; assay type: ADME; how it was run: as §1
MT4 [5] = assay: Effective concentration to inhibit HIV-1 IIIB cytopathicity in MT-4 cells was determined in vitro; assay type: functional, cell-based; details: Homo sapiens
How it was run: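 HIV-1 IIIB-infected MT-4 cells (RPMI 1640, 10% FCS); inhibition of virus-induced cytopathicity read 5 days post-infection; EC50 = concentration inhibiting cytopathicity by 50%.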

MT4 [6] = assay: Concentration required to cause death of MT-4 cells was determined in vitro; assay type: functional; details: Homo sapiens
How it was run: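 Uninfected (mock-infected) MT-4 cells grown in RPMI 1640 + 10% heat-inactivated FCS, 2 mM L-glutamine, gentamicin; viability measured at day 5 at 37 °C, 5% CO2; CC50 = concentration causing 50% death of uninfected cells.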

PBMC [7] = assay: Concentration required to cause death of PBMC cells was determined in vitro; assay type: functional; details: Homo sapiens
How it was run: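 Healthy-donor PBMCs activated 3 days with PHA-P (1 μg/mL) and rhIL-2 (5 IU/mL), 100 000 cells/well in RPMI 1640/10% FCS + 20 IU/mL rhIL-2; drug-induced cytotoxicity judged by microscopic observation; CC50 = concentration causing 50% death of uninfected cells.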

PBMC [8] = assay: Effective concentration to inhibit HIV-1 LAI cytopathicity in PBMC cells was determined in vitro; assay type: functional, cell-based; details: Homo sapiens
How it was run: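 PHA-P/rhIL-2-activated PBMCs (100 000/well) pretreated 30 min with compound, then infected with 75 TCID50 HIV-1/LAI; supernatant RT activity measured at day 7; triplicates, mean ± SD; EC50 from percent of untreated controls, 50% inhibition of replication.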

MT4 [9] = assay: Selectivity index is the ratio of CC50 to EC50 values; assay type: functional
How it was run: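 Selectivity index = CC50/EC50 for uninfected versus HIV-1-infected MT-4 cells or PBMCs.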

[10] = Half life is the time required for hydrolysis of compound to 3TC in HIV medium at 37 degree celsius; assay type: ADME; how it was run: as §1
[11] = Half life is the time required for hydrolysis of compound to 3TC in MT-4 lysate medium at 37 degree celsius; assay type: ADME; details: human, MT-4 cell lysate; how it was run: as §2
HepG2 = assay: Effective concentration to inhibit hepatitis B virus DNA formation in HepG2.2.15 cells was determined in vitro; details: Homo sapiens

SMILES | logP [1] | half-life [2] | half-life [3] | half-life [4] | EC50 (MT4 [5]) | CC50 (MT4 [6]) | CC50 (PBMC [7]) | EC50 (PBMC [8]) | SI (MT4 [9]) | half-life [10] | half-life [11] | EC50 (HepG2)
CN(C)/C=N/c1ccn(C2CSC(CO)O2)c(=O)n1 (stereo not drawn) | 1.02 | 2 h | 3 h | 3.5 h | 0.57 µM | > 440 µM | > 10 µM | 0.0237 µM | >772 and >422 | 2.5 h | 4.5 h | 0.01 µM
Nc1ccn([C@@H]2CS[C@H](CO)O2)c(=O)n1 [LAMIVUDINE] | 0.06 |  |  |  | 0.5 µM | > 44 µM | > 10 µM | 0.0116 µM |  |  |  | 0.2 µM
Nc1ccn([C@H]2CC[C@@H](CO)O2)c(=O)n1 [ZALCITABINE] | -0.58 |  |  |  | 1.04 µM | 141 µM |  |  | 135 |  |  | 
O=c1nc(/N=C/N2CCOCC2)ccn1C1CSC(CO)O1 (stereo not drawn) | 0.62 | 1 h | 2.5 h | 2.5 h | 0.4 µM | > 265 µM | > 10 µM | 0.0062 µM |  | 1.5 h | 3.5 h | 0.05 µM
